Results reported in paper PMC11872064 (Drug Design, Development and Therapy, 2025).

Tests used:
hOAT3 = molecular target: T1, hOAT3 (Homo sapiens, UniProt Q8TCC7); assay: hOAT3 expressing oocytes, [14C]UA uptake inhibition; type: cell-based; conditions: inhibitor injected inside the oocyte
T1 sequence (Q8TCC7 1-542): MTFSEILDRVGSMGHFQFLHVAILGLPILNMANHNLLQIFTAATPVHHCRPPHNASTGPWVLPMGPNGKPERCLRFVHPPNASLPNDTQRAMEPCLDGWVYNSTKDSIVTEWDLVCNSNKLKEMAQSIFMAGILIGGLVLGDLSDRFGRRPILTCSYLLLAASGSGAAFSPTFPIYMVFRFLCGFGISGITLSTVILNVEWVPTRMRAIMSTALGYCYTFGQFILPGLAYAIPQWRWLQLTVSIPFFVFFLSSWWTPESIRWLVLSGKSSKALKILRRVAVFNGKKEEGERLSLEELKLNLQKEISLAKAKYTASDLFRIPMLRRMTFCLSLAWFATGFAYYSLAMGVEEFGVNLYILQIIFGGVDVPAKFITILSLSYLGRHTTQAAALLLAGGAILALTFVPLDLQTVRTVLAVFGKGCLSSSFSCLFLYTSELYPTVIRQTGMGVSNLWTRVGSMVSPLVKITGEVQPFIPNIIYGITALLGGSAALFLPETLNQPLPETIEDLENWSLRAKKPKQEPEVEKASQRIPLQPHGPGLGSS

hNPT4 = molecular target: T2, hNPT4 (Homo sapiens, UniProt O00476); assay: hNPT4 expressing oocytes, [14C]UA uptake inhibition; type: cell-based; conditions: for [14C]UA uptake inhibition via hNPT4, inhibitor outside: inhibitor in uptake solution
T2 sequence (O00476 1-498 isoform O00476-2): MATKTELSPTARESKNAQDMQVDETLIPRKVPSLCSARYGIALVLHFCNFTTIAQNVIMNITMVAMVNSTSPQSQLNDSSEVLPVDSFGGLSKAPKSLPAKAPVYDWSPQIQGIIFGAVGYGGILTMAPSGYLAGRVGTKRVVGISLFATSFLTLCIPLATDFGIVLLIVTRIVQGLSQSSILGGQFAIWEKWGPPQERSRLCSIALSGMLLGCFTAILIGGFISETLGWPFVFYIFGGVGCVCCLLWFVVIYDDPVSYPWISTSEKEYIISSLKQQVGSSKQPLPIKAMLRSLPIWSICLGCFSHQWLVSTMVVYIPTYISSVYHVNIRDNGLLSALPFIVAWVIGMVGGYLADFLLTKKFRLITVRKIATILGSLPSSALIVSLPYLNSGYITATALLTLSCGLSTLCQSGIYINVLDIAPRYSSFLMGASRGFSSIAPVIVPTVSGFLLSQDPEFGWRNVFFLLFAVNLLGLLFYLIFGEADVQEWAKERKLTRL
Method in brief: (§1)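 Xenopus oocytes were injected with 25 ng cRNA for hNPT4 or hOAT10 and held 2–3 days at 18 ± 2 °C. [14C]uric acid uptake was measured at room temperature in ND96. Inhibitor was either added to the uptake solution (outside) or injected into the oocyte (46 nL, inside); injected oocytes were washed and then incubated 60 min with substrate. Uptake was stopped with ice-cold washes, oocytes were SDS-solubilised and counted by scintillation, and results are mean ± S.D.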

hOAT1 = molecular target: T3, hOAT1 (Homo sapiens, UniProt Q4U2R8); assay: hOAT1 expressing oocytes, [14C]UA uptake inhibition; type: cell-based; conditions: inhibitor injected inside the oocyte
T3 sequence (Q4U2R8 1-563): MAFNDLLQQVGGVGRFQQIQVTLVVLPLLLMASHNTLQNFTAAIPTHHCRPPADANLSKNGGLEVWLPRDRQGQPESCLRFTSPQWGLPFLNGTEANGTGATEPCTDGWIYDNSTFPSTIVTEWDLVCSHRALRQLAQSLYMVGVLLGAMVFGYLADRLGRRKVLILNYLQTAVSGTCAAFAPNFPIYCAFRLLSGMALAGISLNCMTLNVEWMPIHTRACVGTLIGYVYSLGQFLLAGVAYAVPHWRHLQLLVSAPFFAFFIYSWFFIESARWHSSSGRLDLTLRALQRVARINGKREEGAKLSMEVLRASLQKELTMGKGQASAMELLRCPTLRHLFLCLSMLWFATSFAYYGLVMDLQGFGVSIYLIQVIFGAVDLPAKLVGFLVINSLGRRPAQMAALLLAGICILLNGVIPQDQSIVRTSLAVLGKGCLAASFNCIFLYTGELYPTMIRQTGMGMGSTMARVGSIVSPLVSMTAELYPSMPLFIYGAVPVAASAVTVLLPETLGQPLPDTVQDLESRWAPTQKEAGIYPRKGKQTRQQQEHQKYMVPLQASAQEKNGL

hOAT10 = hOAT10 (Homo sapiens, UniProt Q9Y226); assay: hOAT10 expressing oocytes, [14C]UA uptake inhibition; type: cell-based; conditions: for [14C]UA uptake inhibition via hOAT10, inhibitor inside: inhibitor injected inside the oocyte
Method in brief: as §1

hURAT1 = molecular target: T4, hURAT1 (Homo sapiens, UniProt Q96S37); assay: hURAT1 expressing oocytes, [14C]UA uptake inhibition; type: cell-based
T4 sequence (Q96S37 1-553): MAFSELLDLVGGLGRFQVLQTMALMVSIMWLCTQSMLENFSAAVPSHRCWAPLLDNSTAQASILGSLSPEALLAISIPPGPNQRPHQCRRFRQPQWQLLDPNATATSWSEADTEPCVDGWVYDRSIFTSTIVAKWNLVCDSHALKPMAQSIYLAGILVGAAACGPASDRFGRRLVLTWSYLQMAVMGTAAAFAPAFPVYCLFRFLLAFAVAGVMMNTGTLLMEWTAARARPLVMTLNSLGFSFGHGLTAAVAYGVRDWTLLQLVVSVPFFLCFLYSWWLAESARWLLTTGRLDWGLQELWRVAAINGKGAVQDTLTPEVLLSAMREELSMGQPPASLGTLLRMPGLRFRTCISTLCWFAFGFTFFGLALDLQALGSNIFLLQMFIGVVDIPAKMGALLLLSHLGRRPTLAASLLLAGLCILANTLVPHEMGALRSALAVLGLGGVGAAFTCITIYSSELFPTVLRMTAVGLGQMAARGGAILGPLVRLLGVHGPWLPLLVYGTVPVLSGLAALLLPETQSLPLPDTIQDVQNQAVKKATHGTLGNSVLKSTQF

[1] = Rat pharmacokinetic study; type: in vivo; conditions: male, Sprague-Dawley, whole blood
Method in brief: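 Adult male Sprague-Dawley rats (286 ± 12 g) were fasted 12–15 hr, n=5 per route. IV dosing was a bolus of about 300 µL over 30 sec into the orbital sinus under isoflurane, from aqueous 10% DMSO solution. Oral dosing was a CMC-formulated capsule, 19.6 mg/kg, followed by 500 µL water. Tail-vein blood was collected into K2EDTA from 0.083 to 24 hr (iv) or 0.5 to 30 hr (oral). Test compound was extracted with internal standard and quantified by LC/MS-MS (ESI−) against blood standard curves; LOQ 1.08 ng/mL.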

OATP-1B1 = molecular target: T5, OATP-1B1 (Homo sapiens, UniProt Q9Y6L6); assay: OATP-1B1 expressing oocytes, [3H]estrone sulfate uptake inhibition; type: cell-based; conditions: OATP-1B1 IC50, substrate [3H]estrone sulfate, value in nM
T5 sequence (Q9Y6L6 1-691): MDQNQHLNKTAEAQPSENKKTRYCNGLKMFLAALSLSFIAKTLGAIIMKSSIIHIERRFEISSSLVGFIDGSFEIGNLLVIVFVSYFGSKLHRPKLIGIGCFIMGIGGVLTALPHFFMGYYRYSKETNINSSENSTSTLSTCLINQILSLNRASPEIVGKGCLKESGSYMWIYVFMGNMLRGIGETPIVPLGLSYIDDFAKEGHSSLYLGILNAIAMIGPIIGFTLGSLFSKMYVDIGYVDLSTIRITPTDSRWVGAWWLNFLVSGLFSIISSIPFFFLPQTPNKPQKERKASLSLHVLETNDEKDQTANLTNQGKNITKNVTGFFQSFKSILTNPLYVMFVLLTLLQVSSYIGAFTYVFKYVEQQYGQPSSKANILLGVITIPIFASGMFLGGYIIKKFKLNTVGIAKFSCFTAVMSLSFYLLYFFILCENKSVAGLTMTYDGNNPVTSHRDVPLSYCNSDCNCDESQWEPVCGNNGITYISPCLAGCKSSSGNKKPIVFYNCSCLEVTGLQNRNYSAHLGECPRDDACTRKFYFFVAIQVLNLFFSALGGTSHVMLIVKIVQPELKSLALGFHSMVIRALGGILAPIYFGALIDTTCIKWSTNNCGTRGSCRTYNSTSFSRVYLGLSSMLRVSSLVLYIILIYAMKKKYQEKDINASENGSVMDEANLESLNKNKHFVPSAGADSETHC
Method in brief: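 Xenopus laevis oocytes were defolliculated with collagenase, and stage IV–V oocytes were injected with 25 ng capped cRNA. They were kept 2–3 days at 18 ± 2 °C in ND96, pH 7.4. Uptake ran at room temperature in ND96 with test compound, using [3H]estrone sulfate for OATP1B1 and 2B1 and [3H]estradiol-17β-glucuronide for OATP1B3. Oocytes were washed in ice-cold ND96, solubilised in 5% SDS and counted by scintillation, with control-oocyte uptake subtracted.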

Sequence of hOAT10 (Q9Y226 whole entry): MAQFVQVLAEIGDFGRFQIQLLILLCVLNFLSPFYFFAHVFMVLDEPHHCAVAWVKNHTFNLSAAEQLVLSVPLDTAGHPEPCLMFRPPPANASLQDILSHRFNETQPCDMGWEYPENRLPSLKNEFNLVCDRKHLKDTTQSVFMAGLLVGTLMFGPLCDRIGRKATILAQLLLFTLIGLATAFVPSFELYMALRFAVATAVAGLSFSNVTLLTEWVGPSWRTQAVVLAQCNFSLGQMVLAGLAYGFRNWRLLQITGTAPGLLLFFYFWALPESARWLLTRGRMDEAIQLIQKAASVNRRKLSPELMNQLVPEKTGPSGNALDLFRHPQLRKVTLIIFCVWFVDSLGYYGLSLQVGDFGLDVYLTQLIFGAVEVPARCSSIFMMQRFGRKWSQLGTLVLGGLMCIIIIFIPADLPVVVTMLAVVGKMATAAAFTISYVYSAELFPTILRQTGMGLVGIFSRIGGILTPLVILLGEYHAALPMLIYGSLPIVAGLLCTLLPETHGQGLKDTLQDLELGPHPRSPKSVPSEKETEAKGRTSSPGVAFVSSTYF

| Compound | [14C]UA uptake inhibition via hOAT3, inhibitor inside (hOAT3) | [14C]UA uptake inhibition via hNPT4, inhibitor outside (hNPT4) | [14C]UA uptake inhibition via hNPT4, inhibitor inside (hNPT4; inhibitor injected inside the oocyte) | [14C]UA uptake inhibition via hOAT1, inhibitor inside (hOAT1) | 14C-uric acid transport via hOAT10, inhibitor outside (hOAT10; inhibitor in incubation media) | [14C]UA uptake inhibition via hOAT10, inhibitor outside (hOAT10; inhibitor in uptake solution) | [14C]UA uptake inhibition via hOAT10, inhibitor inside (hOAT10) | [14C]UA uptake inhibition via hOAT10, inhibitor inside (hOAT10; listed as benzbromarone) | Effect on Vmax for [14C]UA uptake (hURAT1; 0.1 µM benzbromarone, 0.3 µM 6-hydroxy benzbromarone in uptake solution) | [14C]UA uptake inhibition via hURAT1, inhibitor inside (hURAT1; inhibitor injected inside the oocyte, [14C]UA 10 µM) | AUC(0-t) ([1]; iv, 0.43 mg/kg) | half-life ([1]; iv, 0.43 mg/kg, T1/2, rat, iv orbital sinus dosing 0.43 mg/Kg) | AUC(0-t) ([1]; po, 19.6 mg/kg) | Cmax ([1]; po, 19.6 mg/kg) | Tmax ([1]; po, 19.6 mg/kg) | IC50 (OATP-1B1) |
| --- | --- | --- | --- | --- | --- | --- | --- | --- | --- | --- | --- | --- | --- | --- | --- | --- |
| CCCN(CCC)S(=O)(=O)c1ccc(C(=O)O)cc1 [Compound 1, probenecid] | profound inhibition | dose-dependent inhibition | moderate inhibition |  |  |  |  |  |  |  |  |  |  |  |  |  |
| CCc1oc2ccccc2c1C(=O)c1cc(Br)c(O)c(Br)c1 [Compound 2, benzbromarone] | not readily inhibited | dose-dependent inhibition |  | not readily inhibited | roughly 50 % of control | dose-dependent effect | did not display this effect | did not produce a statistically different uptake as compared to control | reduced | did not produce a profound inhibition |  |  |  |  |  |  |
| CCc1oc2cc(F)ccc2c1C(=O)c1cc(Br)c(O)c(Br)c1 [Compound 5, (3,5-dibromo-4-hydroxyphenyl)(2-ethyl-6-fluorobenzofuran-3-yl)methanone] |  |  |  |  |  |  |  |  |  |  | 2090 ± 119 ng·h/mL | ~3 h | 60600 ± 7900 ng·h/mL | 6460 to 6470 ng/mL | 2 to 3 h | 739 nM |
